The record followed here is publication PMC5237703 (Acta Pharmaceutica Sinica. B, 2016).

As usually defined, the IC50 is the point on the concentration scale where inhibition reaches its midpoint.

Experiment [1] has as its system colon carcinoma cell line HCT-15. Briefly: MTT cytotoxicity assay, HCT-15. Type of experiment: cell-based. Particulars: read-out: IC50 Colon HCT15. The procedure, abridged:
(§1)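 Cells grown as adherent monolayers in DMEM with 10% FBS at 37 °C under humidified 5% CO2. Cells were trypsin-harvested and seeded at 5×10^3 per well, then graded concentrations of test compound were added for 72 h. MTT (4 mg/mL solution) was added for 4 h, formazan dissolved in DMSO and A570 read. IC50 derived from percent survival; mean ± SD, 2–3 experiments in triplicate.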

The target of experiment [2] is T1, Recombinant human COX-2 (Homo sapiens, UniProt P35354).
T1 sequence (P35354 18-604): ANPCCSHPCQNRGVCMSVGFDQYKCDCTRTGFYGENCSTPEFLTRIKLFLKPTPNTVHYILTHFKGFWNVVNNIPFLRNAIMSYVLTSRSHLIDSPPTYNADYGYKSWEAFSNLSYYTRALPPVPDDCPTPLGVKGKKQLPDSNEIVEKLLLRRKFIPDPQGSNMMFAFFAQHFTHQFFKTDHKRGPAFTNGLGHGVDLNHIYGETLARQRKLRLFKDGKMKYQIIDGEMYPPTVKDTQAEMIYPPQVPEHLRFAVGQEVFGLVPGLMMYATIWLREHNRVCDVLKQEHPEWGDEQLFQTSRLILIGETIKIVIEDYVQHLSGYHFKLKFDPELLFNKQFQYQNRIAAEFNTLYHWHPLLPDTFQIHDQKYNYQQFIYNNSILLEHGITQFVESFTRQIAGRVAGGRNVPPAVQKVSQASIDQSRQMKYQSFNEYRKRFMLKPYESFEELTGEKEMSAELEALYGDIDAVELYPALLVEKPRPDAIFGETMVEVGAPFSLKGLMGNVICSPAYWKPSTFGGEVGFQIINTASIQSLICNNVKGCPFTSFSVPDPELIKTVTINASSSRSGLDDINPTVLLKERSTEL
In words: biochemical. The experiment is classed as biochemical. The settings on record: for Selectivity ratio COX-2/COX-1: ratio of IC50 COX-2 to IC50 COX-1; for IC50: TMPD oxidation at 603 nm.

Experiment [3] concerns pancreatic cancer cell line PANC-1. Briefly: MTT cytotoxicity assay, PANC-1. Type of experiment: cell-based. The settings on record: read-out: IC50 Pancreas PANC-1. The essentials:
as §1
For orientation: Tetrazolium assays rely on reduction of a dye to a coloured formazan, in cell work by metabolically active cells.

For experiment [4], the system named is prostatic cancer cell line DU-145. In words: MTT cytotoxicity assay, DU-145. The experiment is classed as cell-based. The settings on record: read-out: IC50 Prostate DU-145. The essentials:
as §1

Experiment [5] deals with MCF-7 (breast cancer). In words: MTT cytotoxicity assay, MCF-7. Type of experiment: cell-based, human. Particulars: read-out: IC50 Breast MCF-7. The essentials:
(§2)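 Media: EMEM for MCF-7, McCoy's 5a for SaOS-2, RPMI-1640 for K562, each with NaHCO3, sodium pyruvate, 10% fetal calf serum and 1% penicillin/streptomycin. Culture at 37 °C, humidified 5% CO2. Seeded 5×10^3 cells/well and exposed to graded test compound for 72 h. MTT for 4 h, DMSO solubilisation, A570. IC50 from percent survival; mean ± SD, 2–3 experiments in triplicate.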

In experiment [6] the test system is Lung cancer cell line A549. In words: MTT cytotoxicity assay, A549. Type of experiment: cell-based.
The subject of experiment [7] is SaOS-2 (osteosarcoma). Briefly: MTT cytotoxicity assay, SaOS-2. Type of experiment: cell-based, human. The settings on record: read-out: IC50 Bone SaoS2. The essentials:
as §2

In experiment [8] the test system is human embryonic kidney cells HEK293. Briefly: MTT cytotoxicity assay, HEK293. The experiment is classed as cell-based. Particulars: read-out: IC50 Normal HEK293. The essentials: as §1
Experiment [9] relates to breast carcinoma cell line MDA-MB-468. Briefly: MTT cytotoxicity assay, MDA-MB-468. The experiment is classed as cell-based. Particulars: read-out: IC50 Breast MDAMB-468. The procedure, abridged: as §1
The target in experiment [10] is T2, COX-1 (Ovis aries, UniProt P05979).
T2 sequence (P05979 25-600): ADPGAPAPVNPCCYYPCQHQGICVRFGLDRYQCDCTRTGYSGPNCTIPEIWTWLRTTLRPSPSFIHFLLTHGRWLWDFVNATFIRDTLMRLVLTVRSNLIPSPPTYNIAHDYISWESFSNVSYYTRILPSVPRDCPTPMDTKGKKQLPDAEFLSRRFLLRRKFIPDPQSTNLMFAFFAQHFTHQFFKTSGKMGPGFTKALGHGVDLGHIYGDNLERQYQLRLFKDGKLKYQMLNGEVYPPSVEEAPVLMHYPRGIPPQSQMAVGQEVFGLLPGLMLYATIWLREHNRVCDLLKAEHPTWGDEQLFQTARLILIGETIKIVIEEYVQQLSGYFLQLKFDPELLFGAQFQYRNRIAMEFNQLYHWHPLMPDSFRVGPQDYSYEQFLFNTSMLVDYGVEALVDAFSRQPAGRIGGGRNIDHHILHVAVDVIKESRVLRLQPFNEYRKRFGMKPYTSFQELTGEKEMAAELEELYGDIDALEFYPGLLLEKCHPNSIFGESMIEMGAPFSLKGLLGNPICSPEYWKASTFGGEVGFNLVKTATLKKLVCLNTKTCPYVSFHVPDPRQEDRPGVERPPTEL
In words: COX-1 inhibition, chromogenic TMPD oxidation assay. The experiment is classed as biochemical, Ram.

Experiment [11] deals with breast carcinoma cell line MDA-MB-231. Briefly: MTT cytotoxicity assay, MDA-MB-231. The experiment is classed as cell-based. The settings on record: read-out: IC50 Breast MDAMB-231. The essentials:
as §1

Experiment [12] relates to K562 (myelogenous leukemia). Briefly: MTT cytotoxicity assay, K562. The experiment is classed as cell-based, human. Particulars: read-out: IC50 Blood K562. The essentials:
as §2

Experiment [13] has as its system mouse fibroblast KB-31. In words: MTT cytotoxicity assay, KB-31. Type of experiment: cell-based. The settings on record: KB 3-1, 72 h, read-out: IC50 Mouse fibroblast KB-31. The procedure, abridged:
as §1

Setting [14] is: read-out: IC50 COX-2, recombinant human COX-2.
The mark [15] stands for this setting: MTT, 72 h incubation, non-cancerous cell line.
The mark [16] stands for this setting: read-out: IC50 COX-1, COX-1 from Ram seminal vesicles, TMPD oxidation at 603 nm.

Like-named read-outs stand apart in the source and are kept apart here.

As for “4-(3-(4-Fluorophenyl)-3H-imidazo[4,5-b]pyridin-2-yl)-2-methoxyphenol [Compound 3d]”, the IC50 in experiment [1] (MTT, 72 h incubation) is greater than 100 µM; in [2] (setting [14]), 25.6 ± 1 µM; in experiment [3] (MTT, 72 h incubation) it was greater than 100 µM; in experiment [4] (MTT, 72 h incubation), greater than 100 µM; in experiment [5] (MTT, 72 h incubation), 72 µM; in [6] (read-out: IC50 Lung A549, MTT), greater than 100 µM. Besides, the IC50 was 71.5 µM in [7] (MTT, 72 h incubation); greater than 100 µM in [8] (setting [15]); greater than 100 µM in experiment [9] (MTT, 72 h incubation); 42.7 ± 2.5 µM in [10] (setting [16]); greater than 100 µM in experiment [11] (MTT, 72 h incubation); 57 µM in experiment [12] (MTT, 72 h incubation). For the same molecule, the “Selectivity ratio COX-2/COX-1” value in experiment [2] turned out to be 0.60.

Regarding “5-(3-(3,4-Dimethoxyphenyl)-3H-imidazo[4,5-b]pyridin-2-yl)-2-methoxyphenol [Compound 3h]”, the IC50 in experiment [1] (MTT, 72 h incubation) is 66.9 µM; in experiment [2] (setting [14]), 15.4 ± 3.1 µM; in [3] (MTT, 72 h incubation), 57.7 µM; in experiment [4] (MTT, 72 h incubation), greater than 100 µM; in experiment [5] (MTT, 72 h incubation), 53 µM; in experiment [6] (read-out: IC50 Lung A549, MTT), greater than 100 µM. For the same molecule, the IC50 in experiment [7] (MTT, 72 h incubation) was 59 µM; in [8] (setting [15]) it was 80 µM; in experiment [9] (MTT, 72 h incubation), greater than 100 µM; in experiment [10] (setting [16]), 18.5 µM; in experiment [11] (MTT, 72 h incubation) it was greater than 100 µM; in experiment [12] (MTT, 72 h incubation) it was 54.5 µM. For the same molecule, the “Selectivity ratio COX-2/COX-1” value in [2] amounted to 0.83.

Consider “5-(3-(4-Fluorophenyl)-3H-imidazo[4,5-b]pyridin-2-yl)-2-methoxyphenol [Compound 3e]”, for which the 50% inhibitory concentration (IC50) in [1] (MTT, 72 h incubation) is greater than 100 µM; in experiment [2] (setting [14]), 279 ± 7.2 µM; in [3] (MTT, 72 h incubation) it was greater than 100 µM; in [4] (MTT, 72 h incubation), greater than 100 µM; in [5] (MTT, 72 h incubation), 60 µM; in [6] (read-out: IC50 Lung A549, MTT), greater than 100 µM. Moreover, the IC50 in [7] (MTT, 72 h incubation) was 62.5 µM; in experiment [8] (setting [15]), greater than 100 µM; in experiment [9] (MTT, 72 h incubation) it was 78.8 µM; in experiment [10] (setting [16]), 16.8 ± 0.1 µM; in experiment [11] (MTT, 72 h incubation), greater than 100 µM; in experiment [12] (MTT, 72 h incubation), 53 µM. For the same molecule, the “Selectivity ratio COX-2/COX-1” value in experiment [2] was found to be 16.58.

`Oc1cccc(-c2nc3cccnc3n2-c2ccc(F)cc2)c1` [Compound 3a, 3-(3-(4-Fluorophenyl)-3H-imidazo[4,5-b]pyridin-2-yl)phenol]: the IC50 is greater than 100 µM in experiment [1] (Homo sapiens, HCT-15, 72 h); 35.9 ± 2 µM in experiment [2] (IC50 COX-2, recombinant human COX-2); greater than 100 µM in experiment [3] (Homo sapiens, PANC-1, 72 h); greater than 100 µM in experiment [4] (Homo sapiens, DU-145, 72 h); greater than 100 µM in [13]; 61.5 µM in experiment [5] (Homo sapiens, MCF7, 72 h). The IC50 in experiment [6] (Homo sapiens, A549, read-out: IC50 Lung A549) is greater than 100 µM; in experiment [7] (Homo sapiens, SAOS-2, 72 h), 64 µM; in [8] (Homo sapiens, HEK293, 72 h), greater than 100 µM; in experiment [9] (Homo sapiens, MDA-MB-468, 72 h), greater than 100 µM; in [10], 10 ± 0.01 µM; in experiment [11] (Homo sapiens, MDA-MB-231, 72 h), greater than 100 µM. For the same molecule, in [12] (Homo sapiens, K562, 72 h), the IC50 is 49 µM. Also, in experiment [2], the “Selectivity ratio COX-2/COX-1” value was 3.59.
